Test results taken from ChEMBL document CHEMBL3621107, “Ring fusion strategy for synthesis and lead optimization of sulfur-substituted anthra[1,2-c][1,2,5]thiadiazole-6,11-dione derivatives as promising scaffold of antitumor agents” (Eur J Med Chem, 2015).

Legend:
Type in all cases: functional
[1] = Cytotoxicity against human EKVX cells after 48 hrs by SRB assay
Outline: (§1)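 NCI-60 human tumour cell panel screen, second stage, run by the NCI Developmental Therapeutics Program. Compounds were tested at five concentrations (0.01, 0.1, 1, 10 and 100 μM). Percentage growth was plotted against log10 concentration for each cell line. GI50, TGI and LC50 were taken from these dose-response curves.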

[2] = Cytotoxicity against human leukemia cells assessed as growth inhibition after 48 hrs by SRB assay; details: Leukemia cell
Outline: (§2)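 Values come from the NCI-60 five-dose panel (0.01–100 µM). The subpanel MID is the mean GI50 over the lines of that tumour subpanel. The selectivity ratio is the full-panel MID divided by the subpanel MID; 3–6 is rated moderate and >6 high.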

Malme-3M = assay: Cytotoxicity against human MALME-3M cells after 48 hrs by SRB assay; outline: as §1
SR = assay: Cytotoxicity against human SR cells after 48 hrs by SRB assay
Outline: (§3)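 NCI-60 five-dose study run by NCI DTP at 0.01, 0.1, 1, 10 and 100 µM. Percentage growth at each level was plotted against log10 concentration for each line, and GI50, TGI and LC50 were read from the dose-response curves.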

K562 = assay: Cytotoxicity against human K562 cells after 48 hrs by SRB assay; details: K562, 48 h; outline: as §1
NCI-H460 = assay: Cytotoxicity against human NCI-H460 cells after 48 hrs by SRB assay; details: NCI-H460, 48 h
Outline: (§4)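 Second-stage NCI-60 panel run by the NCI Developmental Therapeutics Program, covering nine tumour subpanels. Five concentrations were tested: 0.01, 0.1, 1, 10 and 100 μM. Percentage growth at each level was plotted against log10 drug concentration. GI50, TGI and LC50 were read from these dose-response curves. Subpanel MID values were divided into the full-panel MID to give selectivity ratios.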

SW-620 = assay: Cytotoxicity against human SW620 cells after 48 hrs by SRB assay; details: SW-620, 48 h; outline: as §3
MDA-MB-468 = assay: Cytotoxicity against human MDA-MB-468 cells after 48 hrs by SRB assay; details: MDA-MB-468, 48 h; outline: as §4
[3] = Cytotoxicity against human prostate cancer cells assessed as growth inhibition after 48 hrs by SRB assay; details: Cancer cell lines; outline: as §2
UACC-62 = assay: Cytotoxicity against human UACC62 cells after 48 hrs by SRB assay; details: UACC-62, 48 h; outline: as §3
[4] = Cytotoxicity against human renal cancer cells assessed as growth inhibition after 48 hrs by SRB assay; details: Cancer cell lines; outline: as §2
UO-31 = assay: Cytotoxicity against human UO31 cells after 48 hrs by SRB assay; details: UO-31, 48 h; outline: as §3
BT-549 = assay: Cytotoxicity against human BT549 cells after 48 hrs by SRB assay; details: BT-549, 48 h; outline: as §1
SK-MEL-5 = assay: Cytotoxicity against human SK-MEL-5 cells after 48 hrs by SRB assay; details: SK-MEL-5, 48 h; outline: as §4
LOX IMVI = assay: Cytotoxicity against human LOXIMVI cells after 48 hrs by SRB assay; outline: as §1
MDA-MB-231 = assay: Cytotoxicity against human MDA-MB-231 cells after 48 hrs by SRB assay; details: MDA-MB-231, 48 h; outline: as §4
ACHN = assay: Cytotoxicity against human ACHN cells after 48 hrs by SRB assay; outline: as §1
[5] = Cytotoxicity against human Hs578T cells after 48 hrs by SRB assay; details: Hs-578T; outline: as §1
M14 = assay: Cytotoxicity against human M14 cells after 48 hrs by SRB assay; details: M14, 48 h; outline: as §1
MCF7 = assay: Cytotoxicity against human MCF7 cells after 48 hrs by SRB assay; details: MCF7, 48 h; outline: as §1
[6] = Cytotoxicity against human breast cancer cells assessed as growth inhibition after 48 hrs by SRB assay; details: Cancer cell lines; outline: as §2
SN12C = assay: Cytotoxicity against human SN12C cells after 48 hrs by SRB assay; outline: as §4
[7] = Cytotoxicity against human colon cancer cells assessed as growth inhibition after 48 hrs by SRB assay; details: Cancer cell lines; outline: as §2
NCI-H23 = assay: Cytotoxicity against human NCI-H23 cells after 48 hrs by SRB assay; details: NCI-H23, 48 h; outline: as §4
NCI-H522 = assay: Cytotoxicity against human NCI-H522 cells after 48 hrs by SRB assay; details: NCI-H522, 48 h; outline: as §4
HCT-15 = assay: Cytotoxicity against human HCT15 cells after 48 hrs by SRB assay; details: HCT-15, 48 h; outline: as §1
HCC 2998 = assay: Cytotoxicity against human HCC2998 cells after 48 hrs by SRB assay; details: HCC 2998, 48 h; outline: as §1
CCRF-CEM = assay: Cytotoxicity against human CCRF-CEM cells after 48 hrs by SRB assay; outline: as §1
U-251 = assay: Cytotoxicity against human U251 cells after 48 hrs by SRB assay; details: U-251, 48 h; outline: as §3
RXF 393 = assay: Cytotoxicity against human RXF393 cells after 48 hrs by SRB assay; details: RXF 393, 48 h; outline: as §4
[8] = Cytotoxicity against human non-small cell lung cancer cells assessed as growth inhibition after 48 hrs by SRB assay; details: Cancer cell lines; outline: as §2
A549 = assay: Cytotoxicity against human A549 cells after 48 hrs by SRB assay; details: A549, 48 h; outline: as §1
[9] = read-out: LC50 (the source's name)

For `O=C1c2ccccc2C(=O)c2c1cc(Sc1cccc(Cl)c1)c1nsnc21`, the GI50 [1] was 16 µM, the LC50 [1] was 55 µM and the TGI [1] was 29.7 µM. The GI50 [2] was 1.59 µM, the GI50 (Malme-3M) was 1.98 µM and the LC50 (Malme-3M) was 6.85 µM. It also gave a TGI (Malme-3M) of 3.68 µM, a GI50 (SR) of 2 µM and an LC50 (SR) of over 100 µM. For the same molecule, the TGI (SR) was 8.09 µM, the GI50 (K562) was 2.41 µM and the LC50 (K562) was over 100 µM. It also gave a TGI (K562) of 7.27 µM, a GI50 (NCI-H460) of 4.29 µM and an LC50 (concentration killing 50% of cells) (NCI-H460) of 75.8 µM. For the same molecule, the TGI (NCI-H460) was 18.9 µM, the GI50 (SW-620) was 2.29 µM and the LC50 (50% lethal concentration) (SW-620) was 28.3 µM. The TGI (SW-620) was 5.21 µM, the GI50 (MDA-MB-468) was 0.95 µM and the LC50 (MDA-MB-468) was 5.1 µM. It also gave a TGI (MDA-MB-468) of 2.23 µM, a GI50 [3] of 2.27 µM and a GI50 (UACC-62) of 1.6 µM. It also gave an LC50 (UACC-62) of 6.54 µM, a TGI (UACC-62) of 3.26 µM and a GI50 [4] of 3.81 µM. The GI50 (UO-31) was 1.78 µM, the LC50 (UO-31) was 9.73 µM and the TGI (UO-31) was 4.16 µM. The GI50 (BT-549) was 3.27 µM, the LC50 (BT-549) was 40.3 µM and the TGI (BT-549) was 15.1 µM. The GI50 (SK-MEL-5) was 0.99 µM, the LC50 (SK-MEL-5) was 4.87 µM and the TGI (SK-MEL-5) was 2.21 µM. The GI50 (LOX IMVI) was 0.54 µM, the TGI (LOX IMVI) was 2.08 µM and the CC50 (LOX IMVI; [9]) was 5.73 µM. The GI50 (MDA-MB-231) was 0.37 µM, the LC50 (concentration killing 50% of cells) (MDA-MB-231) was 31.6 µM and the TGI (MDA-MB-231) was 4.1 µM. It also gave a GI50 (ACHN) of 1.62 µM, an LC50 (ACHN) of 6.63 µM and a TGI (ACHN) of 3.27 µM. For the same molecule, the GI50 [5] was 1.97 µM, the LC50 [5] was over 100 µM and the TGI [5] was 6.55 µM. It also gave a GI50 (M14) of 1.66 µM, an LC50 (M14) of 6.94 µM and a TGI (M14) of 3.39 µM. It also gave a GI50 (MCF7) of 1.3 µM, an LC50 (concentration killing 50% of cells) (MCF7) of 8.78 µM and a TGI (MCF7) of 3.37 µM. For the same molecule, the GI50 [6] was 1.52 µM, the GI50 (SN12C) was 1.05 µM and the TGI (SN12C) was 2.58 µM. The CC50 (SN12C; [9]) was 6.35 µM, the GI50 [7] was 10.5 µM and the GI50 (NCI-H23) was 1 µM. The LC50 (NCI-H23) was 22.8 µM, the TGI (NCI-H23) was 3.58 µM and the GI50 (NCI-H522) was 1.84 µM. For the same molecule, the LC50 (concentration giving 50% net cell kill) (NCI-H522) was 9.91 µM, the TGI (NCI-H522) was 4.26 µM and the GI50 (HCT-15) was 2.71 µM. It also gave an LC50 (HCT-15) of 47.1 µM, a TGI (HCT-15) of 11.3 µM and a GI50 (HCC 2998) of 16.2 µM. For the same molecule, the LC50 (HCC 2998) was 62.1 µM, the TGI (HCC 2998) was 31.7 µM and the GI50 (CCRF-CEM) was 0.56 µM. It also gave an LC50 (CCRF-CEM) of over 100 µM, a TGI (CCRF-CEM) of 6.26 µM and a GI50 (U-251) of 1.7 µM. The LC50 (U-251) was 9.39 µM, the TGI (U-251) was 4 µM and the GI50 (RXF 393) was 2.15 µM. For the same molecule, the LC50 (concentration killing 50% of cells) (RXF 393) was 10.9 µM, the TGI (RXF 393) was 4.7 µM and the GI50 [8] was 5.84 µM. For the same molecule, the GI50 (A549) was 6.66 µM, the LC50 (concentration killing 50% of cells) (A549) was 73.6 µM and the TGI (A549) was 24.4 µM.
